Measured values collected from several papers.
Protocols differ between the studies behind these lines.
Target: Tyrosine-protein kinase JAK2 (JAK2, Homo sapiens, UniProt O60674)
Effect on: enzyme activity
Mode: inhibitor

With `Cn1c(=O)n(-c2ccc(C(C)(C)C#N)cc2)c2c3cc(-c4cnc5ccccc5c4)ccc3ncc21` the remaining activity was 24% (10 µM).
With `Cc1ccc(C(=O)Nc2ccc(CN3CCN(C)CC3)c(C(F)(F)F)c2)cc1C#Cc1cnc2cccnn12` the remaining activity was 58% (23.5 nM).
`CN1CCc2cc(Nc3ncc(C4CC4)c(NCCCNC(=O)C4CCC4)n3)ccc2C1` gave a remaining activity of 44% (radiometric; 1 µM).
The remaining activity of `O=C(Nc1cnn(-c2csc(C(=O)NC3COC3)c2)c1)Nc1c(F)cccc1Cl` is reported as 96.5% (5 µM).
For `O=C(NCCCNc1nc(Nc2cccc(CN3CCOCC3)c2)ncc1C1CC1)C1CCC1`, the remaining activity was 46% (radiometric; 1 µM).
With `COc1cc(Nc2cnc(C#N)c(O[C@H](C)CN(C)C)n2)ncc1-c1cnn(C)c1` the remaining activity was 41% (radiometric; 10 µM).
The remaining activity of `CC(C)(C)c1nc2c(s1)c1nc(N)ncc1c1ccc(NS(=O)(=O)c3c(F)cccc3F)c(F)c12` is reported as 85% (radiometric; 1 µM).
`Cc1nn(CC(F)(F)F)cc1Nc1ncc(Br)c(NCc2ccc(S(N)(=O)=O)cc2)n1` has a remaining activity of 70% (radiometric; 1 µM).
`Oc1cccc(-c2nc(N3CCOCC3)c3oc4ncccc4c3n2)c1` gave a remaining activity of 93% (10 µM).
For `COc1cc(Cl)c(C(=O)N[C@@H](CN[C@H]2CC[C@@H](N)CC2)Cc2ccc(C#N)cc2)cc1-c1ccc(CN[C@H](C)c2ccc(C)cc2)o1`, the remaining activity was 104% (1 µM).
For `CC(C)(C)c1nc(-c2cccc(NS(=O)(=O)c3c(F)cccc3F)c2F)c(-c2ccnc(N)n2)s1`, the remaining activity was 90% (radiometric; 1 µM).
`O=C(Nc1cccc(Nc2ncc(Br)c(NCCc3cnc[nH]3)n2)c1)N1CCCC1` has a remaining activity of 24% (radiometric; 1 µM).
`O=C(Nc1cnn(-c2csc(C(=O)NC3COC3)c2)c1)Nc1ccccc1Cl` gave a remaining activity of 98.2% (5 µM).
`Cc1cnc(NC2CCOCC2)nc1-n1cnc(C(=O)NC(CN)c2cc(F)cc(Cl)c2)c1` (stereo not shown) gave a remaining activity of 104% (radiometric; 1 µM).
`Brc1cnc(Nc2cccc(CN3CCOCC3)c2)nc1NCCc1c[nH]cn1` has a remaining activity of 6% (radiometric; 1 µM).
For `CC(C)(O)[C@H]1CC[C@H](Nc2ccc3ncc(-c4cccc(C(F)(F)F)c4)n3n2)CC1`, the remaining activity was 24.8% (1 µM).
